Assay results as given in ChEMBL document CHEMBL4706598 (Eur J Med Chem, 2020).
The source made the active and inactive calls. The rule behind the calls is not given here.

Experiments:
[1] = molecular target: Dipeptidyl peptidase 8 (Homo sapiens, UniProt Q6V1X1); assay: Inhibition of DPP8 (unknown origin)
[2] = molecular target: Dipeptidyl peptidase 9 (Homo sapiens, UniProt Q86TI2); assay: Inhibition of DPP9 (unknown origin)
[3] = system: Mus musculus; assay: Anti-Hyperglycemic activity in high fat diet-fed/streptozotocin-induced type 2 diabetic mellitus C57BL/6 mouse model assessed as blood glucose level at 10 mg/kg, ip administered 30 mins prior to glucose challenge and measured after 2 hrs by IPGTT (reference value: 12.3 to 15.3 mM); assay type: functional; conditions: time 150 min, 2.5 h
Summary of the method: (§1)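 Male C57BL/6 mice made type 2 diabetic by high-fat diet plus streptozotocin. Each received a single intraperitoneal dose (1, 5 or 10 mg/kg) 30 min before an intraperitoneal glucose challenge. Blood glucose was read at 0, 0.5, 1, 1.5 and 2 h. Results are mean ± SD, n = 4.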

[4] = system: Mus musculus; assay: Anti-Hyperglycemic activity in high fat diet-fed/streptozotocin-induced type 2 diabetic mellitus C57BL/6 mouse model assessed as blood glucose level at 10 mg/kg, ip administered 30 mins prior to glucose challenge and measured after 1 hrs by IPGTT (reference value: 12.3 to 15.3 mM); assay type: functional; conditions: time 90 min, 1.5 h; summary of the method: as §1
[5] = system: Mus musculus; assay: Anti-Hyperglycemic activity in high fat diet-fed/streptozotocin-induced type 2 diabetic mellitus C57BL/6 mouse model assessed as blood glucose level at 10 mg/kg, ip administered 30 mins prior to glucose challenge and measured after 0.5 hrs by IPGTT (reference value: 12.3 to 15.3 mM); assay type: functional; conditions: time 60 min, 1 h; summary of the method: as §1
[6] = system: Mus musculus; assay: Anti-Hyperglycemic activity in high fat diet-fed/streptozotocin-induced type 2 diabetic mellitus C57BL/6 mouse model assessed as reduction in blood glucose level at 10 mg/kg/day for 14 days and measured on day 5; assay type: functional, organism-based; conditions: time 5.0 day
Summary of the method: (§2)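 HFD/STZ-induced type 2 diabetic male C57BL/6 mice were dosed at 10 mg/kg/day for 14 days. Plasma glucose was tracked over the treatment period and compared with diabetic controls. Mean ± SD of 4 mice. Statistics: one-way ANOVA with LSD post-test.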

[7] = system: Mus musculus; assay: Anti-Hyperglycemic activity in high fat diet-fed/streptozotocin-induced type 2 diabetic mellitus C57BL/6 mouse model assessed as reduction in blood glucose level at 10 mg/kg/day for 14 days and measured on day 14; assay type: functional; conditions: C57BL/6, 336 h, time 14 day; summary of the method: as §2
[8] = system: Mus musculus; assay: Anti-Hyperglycemic activity in high fat diet-fed/streptozotocin-induced type 2 diabetic mellitus C57BL/6 mouse model assessed as reduction in AUC(0 to 120 mins) of blood glucose level at 10 mg/kg, ip administered 30 mins prior to glucose challenge and measured after 120 mins by IGTT; assay type: functional; conditions: C57BL/6, ip, 2.5 h, time 150 min
Summary of the method: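 Glucose tolerance tests (intraperitoneal or oral) in HFD/STZ type 2 diabetic male C57BL/6 mice. Glucose AUC was calculated over 0–120 min. Percent reduction came from AUC normalised to saline-challenged controls. Mean ± SD, n = 4. Statistics: one-way ANOVA with LSD post-test.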

[9] = system: Mus musculus; assay: Anti-Hyperglycemic activity in high fat diet-fed/streptozotocin-induced type 2 diabetic mellitus C57BL/6 mouse model assessed as blood glucose level at 10 mg/kg, ip administered 30 mins prior to glucose challenge and measured after 1.5 hrs by IPGTT (reference value: 12.3 to 15.3 mM); assay type: functional; conditions: time 120 min, 2 h; summary of the method: as §1
[10] = system: HepG2; assay: Cytotoxicity against human HepG2 cells assessed as reduction in cell viability at 1 to 100 uM measured after 48 hrs by MTT assay; assay type: cell-based; conditions: hepg2, 48 h, dose 1-100 µM
Summary of the method: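 HepG2 cells were exposed to compound at a range of concentrations for 48 h. Viability was measured by MTT assay. Mean ± SD, n = 3.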

[11] = molecular target: Dipeptidyl peptidase 4 (Homo sapiens, UniProt P27487); assay: Inhibition of DPP4 in human Caco-2 cells using AP-AFC as substrate preincubated with enzyme for 10 mins followed by substrate addition and measured after 10 mins by fluorescence based analysis; assay type: cell-based
Sequence of Dipeptidyl peptidase 4 (P27487 whole entry): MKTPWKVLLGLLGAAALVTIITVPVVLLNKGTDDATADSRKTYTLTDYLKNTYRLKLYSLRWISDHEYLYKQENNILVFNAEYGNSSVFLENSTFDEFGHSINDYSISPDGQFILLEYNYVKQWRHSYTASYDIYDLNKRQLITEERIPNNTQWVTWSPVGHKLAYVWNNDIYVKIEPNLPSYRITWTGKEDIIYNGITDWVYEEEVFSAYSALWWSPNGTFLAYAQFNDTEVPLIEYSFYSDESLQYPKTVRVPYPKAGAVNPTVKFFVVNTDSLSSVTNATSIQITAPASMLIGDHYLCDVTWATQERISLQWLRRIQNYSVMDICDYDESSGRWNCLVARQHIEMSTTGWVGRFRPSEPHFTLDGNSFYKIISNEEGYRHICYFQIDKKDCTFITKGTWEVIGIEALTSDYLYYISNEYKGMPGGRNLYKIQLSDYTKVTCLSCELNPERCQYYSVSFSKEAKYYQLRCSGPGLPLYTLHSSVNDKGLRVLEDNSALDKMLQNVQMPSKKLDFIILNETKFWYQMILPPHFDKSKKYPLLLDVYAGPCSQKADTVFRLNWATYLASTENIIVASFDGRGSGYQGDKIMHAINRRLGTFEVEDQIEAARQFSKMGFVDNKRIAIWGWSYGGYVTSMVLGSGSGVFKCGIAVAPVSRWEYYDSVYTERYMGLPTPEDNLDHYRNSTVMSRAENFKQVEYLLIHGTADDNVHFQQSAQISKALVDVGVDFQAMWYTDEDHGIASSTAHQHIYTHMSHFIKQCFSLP

Sequence of Dipeptidyl peptidase 9 (Q86TI2 whole entry): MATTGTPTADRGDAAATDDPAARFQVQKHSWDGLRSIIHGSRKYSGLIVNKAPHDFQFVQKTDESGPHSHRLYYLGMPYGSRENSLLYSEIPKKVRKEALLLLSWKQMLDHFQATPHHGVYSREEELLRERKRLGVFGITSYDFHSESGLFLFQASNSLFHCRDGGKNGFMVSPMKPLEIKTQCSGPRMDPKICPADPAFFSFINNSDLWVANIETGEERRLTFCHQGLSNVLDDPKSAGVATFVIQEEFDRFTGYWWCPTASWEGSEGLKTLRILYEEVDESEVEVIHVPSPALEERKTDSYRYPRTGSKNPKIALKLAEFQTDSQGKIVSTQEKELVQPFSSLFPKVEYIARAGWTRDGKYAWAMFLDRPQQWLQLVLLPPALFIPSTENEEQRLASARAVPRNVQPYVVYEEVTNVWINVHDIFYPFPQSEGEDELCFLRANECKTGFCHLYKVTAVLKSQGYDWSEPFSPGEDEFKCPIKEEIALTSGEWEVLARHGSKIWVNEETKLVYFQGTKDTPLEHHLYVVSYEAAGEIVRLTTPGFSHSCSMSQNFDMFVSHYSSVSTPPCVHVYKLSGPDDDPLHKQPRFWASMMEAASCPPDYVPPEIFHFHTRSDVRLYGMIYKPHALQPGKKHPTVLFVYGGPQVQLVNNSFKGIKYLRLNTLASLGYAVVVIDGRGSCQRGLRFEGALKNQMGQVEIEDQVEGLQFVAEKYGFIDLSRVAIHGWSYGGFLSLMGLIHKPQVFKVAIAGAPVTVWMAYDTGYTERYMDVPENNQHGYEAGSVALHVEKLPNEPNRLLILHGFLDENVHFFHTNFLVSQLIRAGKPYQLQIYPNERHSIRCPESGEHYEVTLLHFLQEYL
Sequence of Dipeptidyl peptidase 8 (Q6V1X1 whole entry): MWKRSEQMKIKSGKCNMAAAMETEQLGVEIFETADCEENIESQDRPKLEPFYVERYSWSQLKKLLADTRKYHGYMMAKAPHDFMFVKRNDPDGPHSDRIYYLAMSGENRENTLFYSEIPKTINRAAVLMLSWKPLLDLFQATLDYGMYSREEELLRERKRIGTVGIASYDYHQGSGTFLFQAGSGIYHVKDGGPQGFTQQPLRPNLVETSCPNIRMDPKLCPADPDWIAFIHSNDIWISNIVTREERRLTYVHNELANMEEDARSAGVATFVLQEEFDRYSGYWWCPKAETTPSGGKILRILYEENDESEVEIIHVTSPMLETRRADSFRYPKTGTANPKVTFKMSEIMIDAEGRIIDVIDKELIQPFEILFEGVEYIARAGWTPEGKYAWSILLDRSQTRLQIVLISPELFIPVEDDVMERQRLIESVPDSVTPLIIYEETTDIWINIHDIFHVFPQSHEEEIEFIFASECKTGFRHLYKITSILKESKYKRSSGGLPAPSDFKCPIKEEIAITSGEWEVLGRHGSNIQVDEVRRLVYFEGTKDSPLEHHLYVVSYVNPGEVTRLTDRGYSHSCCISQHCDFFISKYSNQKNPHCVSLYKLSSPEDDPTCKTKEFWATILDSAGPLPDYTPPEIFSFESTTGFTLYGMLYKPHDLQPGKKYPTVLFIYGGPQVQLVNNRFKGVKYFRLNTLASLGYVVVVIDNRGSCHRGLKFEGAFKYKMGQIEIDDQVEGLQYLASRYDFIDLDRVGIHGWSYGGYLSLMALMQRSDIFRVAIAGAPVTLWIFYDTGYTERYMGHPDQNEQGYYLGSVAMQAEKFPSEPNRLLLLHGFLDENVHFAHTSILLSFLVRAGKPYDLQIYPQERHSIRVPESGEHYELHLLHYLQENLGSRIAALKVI

IC50 [1] [µM]	IC50 [2] [µM]	Structure (SMILES)	other results
> 100	> 100	Cc1ccc(Nc2cc(N3CCC[C@@H](N)C3)nc3ccnn23)c(C)c1	
		Cn1c(=O)cc(N2CCC[C@@H](N)C2)n(Cc2ccccc2C#N)c1=O [ALOGLIPTIN]	Activity [3]: 15 mM; Activity [4]: 17.4 mM; Activity [5]: 22.9 mM; Activity [6]: inactive; inhibition in vivo at 10 mg/kg/day [7]: 57%; inhibition in vivo at 10 mg/kg [8]: 30%; Activity [9]: 16.3 mM
> 100	> 100	N[C@@H]1CCCN(c2cc(NCCc3ccc(Cl)cc3Cl)n3nccc3n2)C1	
> 100	> 100	Clc1ccc(CCNc2cc(N3CCNCC3)nc3ccnn23)c(Cl)c1	Activity [10]: Toxic
> 100	> 100	O=[N+]([O-])c1ccccc1Nc1cc(N2CCNCC2)nc2ccnn12	
> 100	> 100	N[C@@H]1CCCN(c2cc(Nc3ccccc3Cl)n3nccc3n2)C1	
> 100	> 100	Fc1ccc(Nc2cc(N3CCNCC3)nc3ccnn23)c(F)c1	
> 50	> 50	N[C@@H]1CCCN(c2cc(Nc3cc(Cl)ccn3)n3nccc3n2)C1	
		CN(c1ccccc1)c1cc(N2CCC[C@@H](N)C2)nc2ccnn12	IC50 [11]: > 100 µM
> 50	> 50	N[C@@H]1CCCN(c2cc(NCc3ccc(O)cc3)n3nccc3n2)C1	
